According to ChEMBL document CHEMBL1142962, “Antiproliferative prenylated stilbenes and flavonoids from Macaranga alnifolia from the Madagascar rainforest” (J Nat Prod, 2007):

Assays:
Format in all cases: functional
Conditions in all cases: Homo sapiens
RPMI-8226 = assay: Growth inhibition of RPMI8226 cells
SF-295 = assay: Growth inhibition of SF295 cells
NCI-H322M = assay: Growth inhibition of NCI-H322M cells
MOLT-4 = assay: Growth inhibition of MOLT4 cells
Outline: (§1)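 Tested in the NCI 60 human tumour cell line screen, which was run by NCI. The value for each line is the GI50, the concentration giving 50% growth inhibition. Results are also shown as a mean graph across the full panel.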

NCI/ADR-RES = assay: Growth inhibition of NCI/ADR-RES cells
A498 = assay: Growth inhibition of A498 cells; outline: as §1
786-0 = assay: Growth inhibition of 786-0 cells
NCI-H23 = assay: Growth inhibition of NCI-H23 cells
SW-620 = assay: Growth inhibition of SW620 cells; outline: as §1
CCRF-CEM = assay: Growth inhibition of CCRF-CEM cells; outline: as §1
SN12C = assay: Growth inhibition of SN12C cells; outline: as §1
SK-OV-3 = assay: Growth inhibition of SKOV3 cells
HCT-15 = assay: Growth inhibition of HCT15 cells
TK-10 = assay: Growth inhibition of TK10 cells
SF-268 = assay: Growth inhibition of SF268 cells
OVCAR-8 = assay: Growth inhibition of OVCAR8 cells; outline: as §1
DU-145 = assay: Growth inhibition of DU145 cells; outline: as §1
HOP-62 = assay: Growth inhibition of HOP62 cells
SK-MEL-28 = assay: Growth inhibition of SK-MEL-28 cells; outline: as §1
MCF7 = assay: Growth inhibition of MCF7 cells; outline: as §1
NCI-H522 = assay: Growth inhibition of NCI-H522 cells; outline: as §1
HCT-116 = assay: Growth inhibition of HCT116 cells
MDA-MB-231 = assay: Growth inhibition of MDA-MB-231/ATCC cells; outline: as §1
PC-3 = assay: Growth inhibition of PC3 cells
K562 = assay: Growth inhibition of K562 cells; outline: as §1
UACC-257 = assay: Growth inhibition of UACC257 cells; outline: as §1
[1] = read-out: Log LC50 (the source's name) (converted)

COc1cc(/C=C/c2cc(O)c(CC=C(C)C)c(O)c2)cc2c1O[C@]1(C)C[C@@H](O)[C@@H](O)C(C)(C)[C@H]1C2 [SCHWEINFURTHIN E]
CC50 (RPMI-8226; [1]): > 100 µM | TGI (RPMI-8226; read-out: Log TGI (converted)): 0.0525 µM | GI50 (SF-295): < 0.01 µM | CC50 (SF-295; [1]): < 0.01 µM | TGI (SF-295; read-out: Log TGI (converted)): < 0.01 µM | GI50 (NCI-H322M): 0.288 µM | CC50 (NCI-H322M; [1]): 13.8 µM | TGI (NCI-H322M; read-out: Log TGI (converted)): 2.24 µM | GI50 (MOLT-4; read-out: GI50): < 0.01 µM | CC50 (MOLT-4; [1]): > 100 µM | TGI (MOLT-4; read-out: Log TGI (converted)): < 0.01 µM | TGI (MOLT-4; read-out: TGI): < 0.01 µM | GI50 (MOLT-4; read-out: pGI50 (converted)): < 0.01 µM | GI50 (NCI/ADR-RES): 2.24 µM | CC50 (NCI/ADR-RES; [1]): 50.1 µM | TGI (NCI/ADR-RES; read-out: Log TGI (converted)): 6.61 µM | LC50 (A498): > 100 µM | GI50 (A498; read-out: GI50): < 0.01 µM | TGI (A498; read-out: Log TGI (converted)): < 0.01 µM | TGI (A498; read-out: TGI): < 0.01 µM | GI50 (A498; read-out: pGI50 (converted)): < 0.01 µM | GI50 (786-0): < 0.01 µM | CC50 (786-0; [1]): 9.77 µM | TGI (786-0; read-out: Log TGI (converted)): 1.07 µM | GI50 (NCI-H23): 0.24 µM | CC50 (NCI-H23; [1]): 13.8 µM | TGI (NCI-H23; read-out: Log TGI (converted)): 2.34 µM | GI50 (SW-620): 0.11 µM | CC50 (SW-620; [1]): > 100 µM | TGI (SW-620; read-out: Log TGI (converted)): 2.04 µM | GI50 (CCRF-CEM): < 0.01 µM | CC50 (CCRF-CEM; [1]): > 100 µM | TGI (CCRF-CEM; read-out: Log TGI (converted)): 10 µM | GI50 (SN12C): 2.09 µM | CC50 (SN12C; [1]): 34.7 µM | TGI (SN12C; read-out: Log TGI (converted)): 7.59 µM | LC50 (SK-OV-3): 93.3 µM | GI50 (SK-OV-3; read-out: GI50): 2.2 µM | TGI (SK-OV-3; read-out: Log TGI (converted)): 11 µM | GI50 (SK-OV-3; read-out: pGI50 (converted)): 2.75 µM | GI50 (HCT-15): 0.603 µM | CC50 (HCT-15; [1]): 26.9 µM | TGI (HCT-15; read-out: Log TGI (converted)): 3.63 µM | CC50 (TK-10; [1]): 18.6 µM | TGI (TK-10; read-out: Log TGI (converted)): 2.63 µM | GI50 (SF-268): 2.63 µM | CC50 (SF-268; [1]): > 100 µM | TGI (SF-268; read-out: Log TGI (converted)): > 100 µM | GI50 (OVCAR-8; read-out: GI50): 2.2 µM | CC50 (OVCAR-8; [1]): > 100 µM | TGI (OVCAR-8; read-out: Log TGI (converted)): 6.76 µM | GI50 (OVCAR-8; read-out: pGI50 (converted)): 2.51 µM | GI50 (DU-145): 0.468 µM | CC50 (DU-145; [1]): 72.4 µM | TGI (DU-145; read-out: Log TGI (converted)): 14.1 µM | GI50 (HOP-62): < 0.01 µM | CC50 (HOP-62; [1]): 7.76 µM | TGI (HOP-62; read-out: Log TGI (converted)): 0.0759 µM | GI50 (SK-MEL-28): 0.372 µM | CC50 (SK-MEL-28; [1]): > 100 µM | TGI (SK-MEL-28; read-out: Log TGI (converted)): 5.25 µM | GI50 (MCF7): 0.0617 µM | CC50 (MCF7; [1]): > 100 µM | TGI (MCF7; read-out: Log TGI (converted)): 26.9 µM | GI50 (NCI-H522): 2 µM | CC50 (NCI-H522; [1]): > 100 µM | TGI (NCI-H522; read-out: Log TGI (converted)): > 100 µM | GI50 (HCT-116): 0.0209 µM | CC50 (HCT-116; [1]): 6.92 µM | TGI (HCT-116; read-out: Log TGI (converted)): 0.871 µM | GI50 (MDA-MB-231): 0.851 µM | CC50 (MDA-MB-231; [1]): 26.3 µM | TGI (MDA-MB-231; read-out: Log TGI (converted)): 3.47 µM | GI50 (PC-3): 0.138 µM | CC50 (PC-3; [1]): 47.9 µM | TGI (PC-3; read-out: Log TGI (converted)): 9.55 µM | GI50 (K562): < 0.01 µM | TGI (K562; read-out: Log TGI (converted)): 0.692 µM | GI50 (UACC-257): 0.166 µM | CC50 (UACC-257; [1]): 37.2 µM | TGI (UACC-257; read-out: Log TGI (converted)): 3.63 µM
